Data set [1] is described as follows: Cytotoxicity against mock-infected african green monkey Vero 76 cells after 48 to 96 hrs by MTT assay. The data set is classed as cell-based. The conditions noted are these: chlorocebus sabaeus, mock-infected Vero 76 cells.
Data set [2] concerns Human alphaherpesvirus 1. Description: Antiviral activity against HSV1 infected in african green monkey Vero 76 cells assessed as reduction in plaque number after 3 days by plaque reduction assay. The data set is classed as functional, organism-based. The settings on record: Human alphaherpesvirus 1, Vero, 72 h.
Data set [3] concerns Coxsackievirus B5. Put plainly: Antiviral activity against Coxsackievirus B5 infected in african green monkey Vero 76 cells assessed as reduction in plaque number after 3 days by plaque reduction assay. The data set is classed as functional, organism-based. The settings on record: Enterovirus B, 72 h.
Data set [4] relates to Bovine viral diarrhea virus 1. Put plainly: Antiviral activity against Bovine viral diarrhea virus infected in MDBK cells assessed as inhibition of virus-induced cytopathogenicity after 3 to 4 days by MTT assay. The class given is functional, organism-based. The conditions noted are these: Bovine viral diarrhea virus isolates and strains.
Data set [5] relates to Respiratory syncytial virus. Put plainly: Antiviral activity against Respiratory syncytial virus infected in african green monkey Vero 76 cells assessed as reduction in plaque number after 5 days by plaque reduction assay. The class given is functional, organism-based. The settings on record: human respiratory syncytial virus, 120 h.
Data set [6] in a line: Cytotoxicity against mock-infected MDBK cells after 48 to 96 hrs by MTT assay. The data set is classed as cell-based, Bos taurus. The settings on record: cattle. A digest of the protocol:
(§1)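 Mock-infected MDBK (6 × 10^5 cells/mL; MEM-E, 10% horse serum, 1 mM pyruvate) or BHK (1 × 10^6 cells/mL; MEM-E, 10% FBS) cells were incubated at 37 °C, 5% CO2 with serial dilutions from 100 µM, 1:5. Viability by MTT after 48–96 h. CC50 from linear regression against untreated controls.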

Data set [7] is described as follows: Selectivity index, ratio of CC50 for african green monkey Vero 76 cells to EC50 for Respiratory syncytial virus. The class given is toxicity, cell-based. The conditions noted are these: read-out: Ratio CC50/EC50. A digest of the protocol:
(§2)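 Mock-infected Vero-76 cells were tested in parallel on the same 24-well plates as the plaque assays (seeding 4 × 10^5 cells/mL, D-MEM with FBS), with serial compound dilutions at 37 °C, 5% CO2. Viability was read after 48–96 h by crystal violet staining. CC50 by linear regression; selectivity index = Vero-76 CC50/EC50 for CVB-5 or RSV.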

Data set [8] in a line: Cytotoxicity against mock-infected human MT4 cells after 96 hrs by MTT assay. The class given is cell-based. The essentials: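 Exponentially growing MT-4 cells were seeded at 1 × 10^5 cells/mL in RPMI-1640 with 10% FBS and held at 37 °C, 5% CO2 with serial compound dilutions. Viability was read by MTT after 96 h. CC50 from linear regression against untreated controls.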

In data set [9] the test system is Human immunodeficiency virus 1. Description: Antiviral activity against HIV1 infected in human MT4 cells assessed as inhibition of virus-induced cytopathogenicity after 4 days by MTT assay. The class given is functional, organism-based. The settings on record: Human immunodeficiency virus 1, MT4, 96 h. The essentials: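 MT-4 cells (1 × 10^4/well in RPMI) were infected acutely with HIV-1 IIIB, 100 CCID50 (m.o.i. 0.01), with serial dilutions from 100 µM, 1:5. After 4 days at 37 °C, protection from virus-induced cytopathogenicity was read by MTT. EC50 came from linear regression against untreated controls.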

For data set [10], the system named is Vaccinia virus. Description: Antiviral activity against Vaccinia Virus infected in african green monkey Vero 76 cells assessed as reduction in plaque number after 3 days by plaque reduction assay. The data set is classed as functional, organism-based. The conditions noted are these: Orthopoxvirus vaccinia, 72 h.
Data set [11] concerns Vesicular stomatitis virus. Description: Antiviral activity against Vesicular stomatitis virus infected in african green monkey Vero 76 cells assessed as reduction in plaque number after 2 days by plaque reduction assay. The class given is functional, organism-based. The settings on record: 48 h.
Data set [12] concerns Reovirus sp. Description: Antiviral activity against Reovirus type-1 infected in BHK21 cells assessed as inhibition of virus-induced cytopathogenicity after 3 to 4 days by MTT assay. The data set is classed as functional, organism-based. The conditions noted are these: BHK-21.
Data set [13] is described as follows: Cytotoxicity against mock-infected BHK21 cells after 48 to 96 hrs by MTT assay. The settings on record: Mesocricetus auratus, BHK-21. The data set is classed as functional. A digest of the protocol: as §1
The test system of data set [14] is Poliovirus 1. Description: Antiviral activity against Poliovirus type 1 Sabin strain infected in african green monkey Vero 76 cells assessed as reduction in plaque number after 2 days by plaque reduction assay. The class given is functional, organism-based. The conditions noted are these: Enterovirus C, 48 h.
A short description of data set [15]: Selectivity index, ratio of CC50 for african green monkey Vero 76 cells to EC50 for Coxsackievirus B5. The data set is classed as toxicity, cell-based. The settings on record: read-out: Ratio CC50/EC50. The essentials:
as §2

In data set [16] the test system is Yellow fever virus. Put plainly: Antiviral activity against Yellow fever virus infected in BHK21 cells assessed as inhibition of virus-induced cytopathogenicity after 3 to 4 days by MTT assay. The class given is functional, organism-based. The conditions noted are these: BHK-21.

pEC50: −log10 of the molar value. Where only a bound is given, the exact number is not on record here.

As for `Clc1ccc2nc(-c3ccccc3)n([C@H]3CCCN4CCCC[C@H]34)c2c1`, the CC50 in data set [1] came to 90 µM; in [6], 86 µM; in [13], 48 µM. Further, the negative-log EC50 (pEC50) in data set [2] is under 4.00; in [3] it was 4.85; in data set [4] it was 4.10; in data set [5], 4.35; in data set [9], under 4.00; in data set [10] it was under 4.00. Moreover, the pEC50 in [11], in data set [12], in data set [14] and in data set [16] was under 4.00 throughout. The results for the selectivity ratio in data set [7] and in [15] were 2 and 6.43, respectively. In [8], this compound had a CC50 at 96 h of 56 µM.

On to `Cc1ccc2nc(-c3ccc(F)cc3)n([C@H]3CCCN4CCCC[C@H]34)c2c1`, for which the CC50 in data set [1], in [6] and in data set [13] was over 100 µM throughout. Moreover, the negative-log EC50 (pEC50) is under 4.00 in data set [2]; 4.10 in data set [3]; under 4.00 in [4]; 4.20 in data set [5]; under 4.00 in [9]; under 4.00 in [10]. In addition, the negative-log EC50 (pEC50) in data set [11], in data set [12], in data set [14] and in data set [16] was under 4.00 in each case. Also, the selectivity ratio was over 1.59 in data set [7] and over 1.25 in [15]. The compound also had a cytotoxic concentration (CC50) at 96 h in data set [8] of over 100 µM.

For `CCC/C=C(\CC)c1nc2ccccc2[nH]1`, the CC50 was at least 100 µM in data set [1], over 100 µM in data set [6] and 67 µM in data set [13]. Also, the pEC50 is under 4.00 in data set [2]; 4.05 in data set [3]; under 4.00 in data set [4]; 4.66 in data set [5]; under 4.00 in [9]; under 4.00 in [10]. The pEC50 in [11], in data set [12], in data set [14] and in [16] was under 4.00 each time. In addition, the results for the selectivity ratio in data set [7] and in data set [15] were over 4.54 and over 1.11, respectively. The compound also returned a CC50 at 96 h in data set [8] of 61 µM.

On to `Clc1cc2nc(Cc3ccc(Br)cc3)n(C[C@@H]3CCCN4CCCC[C@H]34)c2cc1Cl`, for which the CC50 in [1] was over 100 µM; in [6], 58 µM; in data set [13] it was 70 µM. Also, the negative logarithm of the EC50 (pEC50) was under 4.00 in data set [2]; 4.30 in data set [3]; under 4.00 in data set [4]; 5.05 in [5]; under 4.00 in [9]; under 4.00 in [10]. Moreover, the pEC50 in data set [11], in [12], in data set [14] and in data set [16] was under 4.00 in each case. In addition, the selectivity ratio was over 11.1 in data set [7] and over 2 in data set [15]. The compound further displayed a CC50 at 96 h in data set [8] of 12 µM.

As to `Nc1ccc(Cc2nc3cc(Cl)c(Cl)cc3[nH]2)cc1`, the CC50 in data set [1] turned out to be 80 µM; in data set [6] it was 62 µM; in data set [13] it was 43 µM. In addition, the pEC50 in [2] is under 4.00; in data set [3], 4.92; in data set [4], 4.66; in data set [5], 4.70; in [9], under 4.00; in data set [10], under 4.00. The pEC50 in data set [11] is under 4.00; in [12] it was under 4.00; in data set [14] it was 4.10; in data set [16], under 4.00. Also, the selectivity ratio was 4 in data set [7] and 6.67 in data set [15]. In data set [8], the midpoint of cytotoxicity, the CC50 at 96 h, lay at 71 µM.

(Values after ChEMBL document CHEMBL3351523 (Bioorg Med Chem, 2014).)
